Values after ≈ are worked out from the molar mass of the structure shown.
Legend:
[1] = test system: Enterococcus faecium; experiment: Antimicrobial activity against Enterococcus faecium HMC 588 assessed as time required to induce sub-MIC effect at 0.4 times MIC exposed for 2 hrs by plate counting method; type: functional
How it was run: (§1)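 Unexposed Mueller-Hinton broth cultures (about 5 × 10^6 CFU/ml, 35°C) were handled as in the PA-SME set but without the 10× MIC pre-exposure. They were diluted 1:1,000, then given telavancin at final 0.2, 0.3 or 0.4× MIC, with a drug-free control. Viable counts were taken every 2 h until McFarland no. 1 turbidity. Effect duration comes from log10 CFU/ml-time plots; two separate experiments with new inocula.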

[2] = test system: Staphylococcus aureus; experiment: Antimicrobial activity against vancomycin-resistant-, methicillin-resistant Staphylococcus aureus 510 assessed as post-antibiotic effect at 10 times MIC pre-exposed for 1 hr by plate counting method; type: functional
How it was run: (§2)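 Direct colony suspensions (~5 × 10^6 CFU/ml) were exposed to 10× MIC for 1 h at 35°C with shaking in Mueller-Hinton broth, then diluted 1:1,000 to remove drug. Viable plate counts were taken before exposure, at 0 h, then every 2 h until turbidity reached McFarland 1. PAE = T − C, the time for counts to rise 1 log10 versus the unexposed control. Two separate experiments were run.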

[3] = test system: Staphylococcus aureus; experiment: Antimicrobial activity against vancomycin-intermediate-, methicillin-resistant Staphylococcus aureus 770 assessed as post-antibiotic effect at 10 times MIC pre-exposed to Telavancin for 1 hr by plate counting method; type: functional
How it was run: (§3)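 Viable plate count method in Mueller-Hinton broth. Direct colony suspension inoculum of about 5 × 10^6 CFU/ml was exposed to 10× MIC for 1 h at 35°C in a shaking water bath, then diluted 1:1,000 to remove drug. Counts were taken before exposure, at 0 h, then every 2 h until McFarland no. 1 turbidity. PAE = T − C, the time to a 1 log10 rise versus an unexposed growth control.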

[4] = test system: Staphylococcus aureus; experiment: Antimicrobial activity against vancomycin-intermediate-, methicillin-resistant Staphylococcus aureus 555 assessed as time required to induce post antibiotic sub-MIC effect at 0.2 times MIC […] by plate counting method; type: functional
How it was run: (§4)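 PAE was first induced with 10× MIC for 1 h at 35°C (inoculum about 5 × 10^6 CFU/ml, Mueller-Hinton broth) and ended by 1:1,000 dilution. Cultures were then split and given 0.2, 0.3 or 0.4× MIC, with one tube left without drug. Viable counts were taken before exposure, after dilution, then every 2 h until McFarland no. 1 turbidity. Two separate experiments, each with a new inoculum.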

[5] = test system: Staphylococcus aureus; experiment: Antimicrobial activity against vancomycin-intermediate-, methicillin-resistant Staphylococcus aureus 1984 assessed as time required to induce sub-MIC effect at 0.2 times MIC […] by plate counting method; type: functional
How it was run: (§5)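 SME, viable plate count method: no prior drug exposure. About 5 × 10^6 CFU/ml in Mueller-Hinton broth at 35°C received 0.2, 0.3 or 0.4× MIC, alongside a drug-free tube. Counts were taken at the start, then every 2 h until McFarland no. 1 turbidity, as log10 CFU/ml against time. Two separate experiments, each with a new inoculum.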

[6] = test system: Streptococcus pyogenes; experiment: Antimicrobial activity against Streptococcus pyogenes HMC 414 assessed as time required to induce sub-MIC effect at 0.4 times MIC exposed for 2 hrs by plate counting method; type: functional; how it was run: as §1
[7] = test system: Staphylococcus aureus; experiment: Antimicrobial activity against vancomycin-intermediate-, methicillin-resistant Staphylococcus aureus 770 assessed as time required to induce post antibiotic sub-MIC effect at 0.2 times MIC pre-exposed to Telavancin […] by plate counting method; type: functional; how it was run: as §4
[8] = test system: Staphylococcus aureus; experiment: Antimicrobial activity against vancomycin-intermediate-, methicillin-resistant Staphylococcus aureus 1287 assessed as post-antibiotic effect at 10 times MIC pre-exposed to Telavancin for 1 hr by plate counting method; type: functional; how it was run: as §3
[9] = test system: Enterococcus faecalis; experiment: Antimicrobial activity against Enterococcus faecalis ATCC 29212 assessed as time required to induce sub-MIC effect at 0.4 times MIC exposed for 2 hrs by plate counting method; type: functional; how it was run: as §1
[10] = test system: Staphylococcus aureus; experiment: Antimicrobial activity against vancomycin-intermediate-, methicillin-resistant Staphylococcus aureus 555 assessed as time required to induce sub-MIC effect at 0.4 times MIC […] by plate counting method; type: functional; how it was run: as §5
[11] = test system: Streptococcus agalactiae; experiment: Antimicrobial activity against Streptococcus agalactiae HMC 5 by microdilution method; type: functional
[12] = test system: Staphylococcus aureus; experiment: Antimicrobial activity against vancomycin-susceptible-, methicillin-resistant Staphylococcus aureus ATCC 33591 assessed as post-antibiotic effect at 10 times MIC pre-exposed to Telavancin for 1 hr by plate counting method; type: functional; how it was run: as §2
[13] = test system: Enterococcus faecalis; experiment: Antimicrobial activity against Enterococcus faecalis HMC 571 assessed as time required to induce sub-MIC effect at 0.4 times MIC exposed for 2 hrs by plate counting method; type: functional; how it was run: as §1
[14] = test system: Staphylococcus aureus; experiment: Antimicrobial activity against vancomycin-intermediate-, methicillin-resistant Staphylococcus aureus 1287 assessed as time required to induce sub-MIC effect at 0.4 times MIC […] by plate counting method; type: functional; how it was run: as §5
[15] = test system: Staphylococcus aureus; experiment: Antimicrobial activity against vancomycin-resistant-, methicillin-resistant Staphylococcus aureus 510 assessed as time required to induce post antibiotic sub-MIC effect at 0.3 times MIC […] by plate counting method; type: functional
How it was run: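 After 1 h preexposure to 10× MIC at 35°C and 1:1,000 dilution, cultures were split, and drug was re-added to final 0.2, 0.3 or 0.4× MIC, with a drug-free tube. Viable counts were taken every 2 h until McFarland 1 turbidity. Duration was derived from log10 CFU/ml versus time curves. Two experiments were run, each with a new inoculum.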

[16] = test system: Staphylococcus aureus; experiment: Antimicrobial activity against vancomycin-intermediate-, methicillin-resistant Staphylococcus aureus 1984 assessed as time required to induce post antibiotic sub-MIC effect at 0.2 times MIC pre-exposed to Telavancin for 1 hr by plate counting method
[17] = test system: Streptococcus pyogenes; experiment: Antimicrobial activity against Streptococcus pyogenes HMC 414 assessed as time required to induce sub-MIC effect at 0.3 times MIC exposed for 2 hrs by plate counting method; type: functional; how it was run: as §1
[18] = test system: Staphylococcus aureus; experiment: Antimicrobial activity against vancomycin-susceptible-, methicillin-resistant Staphylococcus aureus 1130 assessed as time required to induce sub-MIC effect at 0.2 times MIC exposed for 2 hrs by plate counting method; type: functional
How it was run: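 Sub-MIC effect: cultures not preexposed to drug were diluted and handled as in the PA-SME procedure in Mueller-Hinton broth with final 0.2, 0.3 or 0.4× MIC, plus a drug-free control. Viable plate counts were taken every 2 h until McFarland 1 turbidity. Duration was derived from growth curves. Two experiments were run, each with a new inoculum.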

[19] = test system: Streptococcus pyogenes; experiment: Antimicrobial activity against Streptococcus pyogenes HMC 414 assessed as time required to induce post antibiotic sub-MIC effect at 0.4 times MIC […] by plate counting method; type: functional
How it was run: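 Mueller-Hinton broth cultures of about 5 × 10^6 CFU/ml were pre-exposed to telavancin at 10× MIC for 1 h at 35°C, then diluted 1:1,000. Telavancin was re-added to final 0.2, 0.3 or 0.4× MIC, alongside a drug-free tube. Viable counts were taken before exposure, after dilution, then every 2 h until McFarland no. 1 turbidity. Duration comes from log10 CFU/ml-versus-time plots; two separate experiments with fresh inocula.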

[20] = test system: Staphylococcus aureus; experiment: Antimicrobial activity against vancomycin-intermediate-, methicillin-resistant Staphylococcus aureus 1984 assessed as time required to induce post antibiotic sub-MIC effect at 0.3 times MIC […] by plate counting method; type: functional; how it was run: as §4

## CCCCCCCCCCNCCN[C@@]1(C)C[C@H](O[C@H]2[C@H](Oc3c4cc5cc3Oc3ccc(cc3Cl)[C@@H](O)[C@@H](NC(=O)[C@@H](CC(C)C)NC)C(=O)N[C@@H](CC(N)=O)C(=O)N[C@H]5C(=O)N[C@H]3C(=O)N[C@H](C(=O)N[C@H](C(=O)O)c5cc(O)c(CNCP(=O)(O)O)c(O)c5-c5cc3ccc5O)[C@H](O)c3ccc(c(Cl)c3)O4)O[C@H](CO)[C@@H](O)[C@@H]2O)O[C@@H](C)[C@H]1O [TELAVANCIN]
[1]
  PAE: 8.8 h
[2]
  PAE: 1.3 h
[3]
  PAE: 1.6 h
[4]
  PAE: 5.9 h
[5]
  PAE: 1 h
[6]
  PAE: 0.4 h
[7]
  PAE: 3.8 h
[8]
  PAE: 1.2 h
[9]
  PAE: 3.6 h
[10]
  PAE: 4.3 h
[11]
  MIC: 0.12 µg/mL (≈ 0.0684 µM)
[12]
  PAE: 1.5 h
[13]
  PAE: 9.6 h
[14]
  PAE: 0.8 h
[15]
  PAE: 6 h
[16]
  PAE: 6.8 h
[17]
  PAE: 0 h
[18]
  PAE: 0 h
[19]
  PAE: > 10.7 h
[20]
  PAE: > 10 h

Source: ChEMBL document CHEMBL1629663, “Postantibiotic effects of telavancin against 16 gram-positive organisms” (Antimicrob Agents Chemother, 2009)
